Test results reported in ChEMBL document CHEMBL5705888, “Substrate specificity and inhibitors of LRRK2, a protein kinase mutated in Parkinson's disease” (Biochem J, 2009).
Activity calls are given as the source filed them. No cut-off for these calls is given here.

How the values were obtained:
[1] = molecular target: Misshapen-like kinase 1 (Homo sapiens) (UniProt Q8N4C8); assay: Inhibition of MINK1 (unknown origin) at 0.1 uM incubated for 30 mins in presence of [gamma-33P]ATP by multidrop micro reagent based assay relative to control
[2] = molecular target: Leucine-rich repeat serine/threonine-protein kinase 2 (Mus musculus) (UniProt Q5S006); assay: Inhibition of LRRK2 in mouse Swiss-3T3 cells at 0.3 uM using Nictide as substrate by immunoblot analysis; format: cell-based
Chain of Leucine-rich repeat serine/threonine-protein kinase 2 (Mus musculus) (Q5S006 whole entry, the tested form may be a part): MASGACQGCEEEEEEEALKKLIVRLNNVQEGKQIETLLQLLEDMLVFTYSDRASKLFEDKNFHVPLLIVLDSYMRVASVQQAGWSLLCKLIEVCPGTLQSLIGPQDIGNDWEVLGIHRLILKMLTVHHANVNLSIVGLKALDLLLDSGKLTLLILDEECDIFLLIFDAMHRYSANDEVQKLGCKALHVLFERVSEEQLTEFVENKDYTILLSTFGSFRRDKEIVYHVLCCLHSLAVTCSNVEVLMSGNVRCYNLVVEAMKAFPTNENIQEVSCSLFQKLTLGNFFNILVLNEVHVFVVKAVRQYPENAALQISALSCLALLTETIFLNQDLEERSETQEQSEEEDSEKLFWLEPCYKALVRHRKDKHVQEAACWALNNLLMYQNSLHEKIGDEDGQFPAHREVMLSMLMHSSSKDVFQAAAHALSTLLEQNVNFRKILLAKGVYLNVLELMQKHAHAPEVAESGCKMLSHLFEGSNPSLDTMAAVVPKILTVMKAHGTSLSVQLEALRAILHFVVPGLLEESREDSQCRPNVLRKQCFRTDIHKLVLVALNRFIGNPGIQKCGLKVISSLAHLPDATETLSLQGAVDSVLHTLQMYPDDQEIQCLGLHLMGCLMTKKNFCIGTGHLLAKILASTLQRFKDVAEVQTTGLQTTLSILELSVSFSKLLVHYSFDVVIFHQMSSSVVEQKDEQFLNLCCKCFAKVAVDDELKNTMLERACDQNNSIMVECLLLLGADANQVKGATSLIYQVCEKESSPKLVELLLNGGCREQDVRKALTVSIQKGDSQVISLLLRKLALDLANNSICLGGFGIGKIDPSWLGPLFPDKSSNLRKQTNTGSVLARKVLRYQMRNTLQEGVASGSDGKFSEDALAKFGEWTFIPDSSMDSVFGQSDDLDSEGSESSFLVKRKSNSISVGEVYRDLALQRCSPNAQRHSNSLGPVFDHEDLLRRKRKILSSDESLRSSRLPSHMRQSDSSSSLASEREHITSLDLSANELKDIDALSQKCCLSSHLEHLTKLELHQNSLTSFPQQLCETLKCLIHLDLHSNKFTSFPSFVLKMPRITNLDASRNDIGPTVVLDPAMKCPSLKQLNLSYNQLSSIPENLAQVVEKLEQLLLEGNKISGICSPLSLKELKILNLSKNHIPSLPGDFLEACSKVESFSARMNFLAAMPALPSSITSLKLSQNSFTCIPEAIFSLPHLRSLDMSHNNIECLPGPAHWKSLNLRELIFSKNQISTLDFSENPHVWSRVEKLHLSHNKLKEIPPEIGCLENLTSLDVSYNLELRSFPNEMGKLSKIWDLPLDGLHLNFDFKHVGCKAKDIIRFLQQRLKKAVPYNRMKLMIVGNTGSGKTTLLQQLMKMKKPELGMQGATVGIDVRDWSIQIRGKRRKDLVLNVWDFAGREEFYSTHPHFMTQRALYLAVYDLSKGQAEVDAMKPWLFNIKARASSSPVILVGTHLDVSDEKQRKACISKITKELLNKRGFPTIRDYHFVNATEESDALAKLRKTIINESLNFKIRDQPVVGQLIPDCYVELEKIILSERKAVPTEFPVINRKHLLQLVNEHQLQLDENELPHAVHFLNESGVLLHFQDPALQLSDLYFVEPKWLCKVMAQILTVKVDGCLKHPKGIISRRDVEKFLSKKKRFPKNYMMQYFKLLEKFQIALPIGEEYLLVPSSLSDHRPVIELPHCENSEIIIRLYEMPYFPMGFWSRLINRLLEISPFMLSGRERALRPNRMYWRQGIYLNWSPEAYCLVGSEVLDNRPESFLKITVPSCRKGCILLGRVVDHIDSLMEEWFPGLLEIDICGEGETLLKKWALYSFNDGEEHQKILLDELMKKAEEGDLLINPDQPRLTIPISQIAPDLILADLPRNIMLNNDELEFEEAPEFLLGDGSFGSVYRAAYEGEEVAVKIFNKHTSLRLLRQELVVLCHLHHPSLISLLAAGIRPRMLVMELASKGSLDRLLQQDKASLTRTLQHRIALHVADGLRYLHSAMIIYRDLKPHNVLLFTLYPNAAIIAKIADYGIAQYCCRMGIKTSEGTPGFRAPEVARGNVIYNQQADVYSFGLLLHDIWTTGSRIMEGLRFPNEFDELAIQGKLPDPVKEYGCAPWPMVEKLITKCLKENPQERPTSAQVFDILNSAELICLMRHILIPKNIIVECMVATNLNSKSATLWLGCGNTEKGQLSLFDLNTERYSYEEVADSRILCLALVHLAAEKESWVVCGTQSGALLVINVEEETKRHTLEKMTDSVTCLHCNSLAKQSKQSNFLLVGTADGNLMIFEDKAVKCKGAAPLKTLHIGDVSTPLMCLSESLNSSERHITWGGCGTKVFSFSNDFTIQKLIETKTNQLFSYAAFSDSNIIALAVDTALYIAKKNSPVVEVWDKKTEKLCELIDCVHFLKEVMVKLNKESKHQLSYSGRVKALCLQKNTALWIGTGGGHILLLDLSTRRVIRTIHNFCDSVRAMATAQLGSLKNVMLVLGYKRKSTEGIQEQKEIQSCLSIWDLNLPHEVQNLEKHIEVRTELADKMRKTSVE

[3] = molecular target: Tyrosine-protein kinase CSK (Homo sapiens) (UniProt P41240); assay: Residual activity of CSK (unknown origin) at 10 uM incubated for 30 mins in presence of [gamma-33P]ATP by multidrop micro reagent based assay relative to control
[4] = molecular target: T1, MAP kinase-activated protein kinase 5 (Homo sapiens) (UniProt Q8IW41); assay: Inhibition of PRAK (unknown origin) at 10 uM incubated for 30 mins in presence of [gamma-33P]ATP by multidrop micro reagent based assay relative to control; values are per cent of control
T1 sequence (whole entry): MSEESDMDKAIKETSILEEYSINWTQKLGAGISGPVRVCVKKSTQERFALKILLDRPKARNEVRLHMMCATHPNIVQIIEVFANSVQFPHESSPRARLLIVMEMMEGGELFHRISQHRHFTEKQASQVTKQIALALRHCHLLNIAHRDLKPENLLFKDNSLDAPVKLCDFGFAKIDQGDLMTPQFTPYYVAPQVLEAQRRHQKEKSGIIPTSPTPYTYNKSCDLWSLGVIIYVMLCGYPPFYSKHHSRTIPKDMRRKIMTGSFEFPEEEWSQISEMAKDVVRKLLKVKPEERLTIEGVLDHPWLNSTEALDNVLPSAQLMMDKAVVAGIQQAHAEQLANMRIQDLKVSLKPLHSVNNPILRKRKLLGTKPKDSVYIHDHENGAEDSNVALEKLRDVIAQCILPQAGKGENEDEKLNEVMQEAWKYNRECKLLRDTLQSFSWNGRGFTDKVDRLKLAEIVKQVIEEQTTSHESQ

[5] = molecular target: Mitogen-activated protein kinase 13 (Homo sapiens) (UniProt O15264); assay: Residual activity of p38delta MAPK (unknown origin) at 10 uM incubated for 30 mins in presence of [gamma-33P]ATP by multidrop micro reagent based assay relative to control
[6] = molecular target: Ribosomal protein S6 kinase alpha-5 (Homo sapiens) (UniProt O75582); assay: Inhibition of MSK1 (unknown origin) at 10 uM incubated for 30 mins in presence of [gamma-33P]ATP by multidrop micro reagent based assay relative to control
Method in brief: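 Single-concentration screen across a panel of 85 protein kinases. Activity is expressed as a percentage of control incubations run without inhibitor.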

[7] = molecular target: Protein kinase C alpha type (Homo sapiens) (UniProt P17252); assay: Inhibition of PKCalpha (unknown origin) at 10 uM incubated for 30 mins in presence of [gamma-33P]ATP by multidrop micro reagent based assay relative to control; values are per cent of control
[8] = molecular target: T2, Dual specificity tyrosine-phosphorylation-regulated kinase 3 (Homo sapiens) (UniProt O43781); assay: Inhibition of DYRK3 (unknown origin) at 10 uM incubated for 30 mins in presence of [gamma-33P]ATP by multidrop micro reagent based assay relative to control
T2 sequence (whole entry): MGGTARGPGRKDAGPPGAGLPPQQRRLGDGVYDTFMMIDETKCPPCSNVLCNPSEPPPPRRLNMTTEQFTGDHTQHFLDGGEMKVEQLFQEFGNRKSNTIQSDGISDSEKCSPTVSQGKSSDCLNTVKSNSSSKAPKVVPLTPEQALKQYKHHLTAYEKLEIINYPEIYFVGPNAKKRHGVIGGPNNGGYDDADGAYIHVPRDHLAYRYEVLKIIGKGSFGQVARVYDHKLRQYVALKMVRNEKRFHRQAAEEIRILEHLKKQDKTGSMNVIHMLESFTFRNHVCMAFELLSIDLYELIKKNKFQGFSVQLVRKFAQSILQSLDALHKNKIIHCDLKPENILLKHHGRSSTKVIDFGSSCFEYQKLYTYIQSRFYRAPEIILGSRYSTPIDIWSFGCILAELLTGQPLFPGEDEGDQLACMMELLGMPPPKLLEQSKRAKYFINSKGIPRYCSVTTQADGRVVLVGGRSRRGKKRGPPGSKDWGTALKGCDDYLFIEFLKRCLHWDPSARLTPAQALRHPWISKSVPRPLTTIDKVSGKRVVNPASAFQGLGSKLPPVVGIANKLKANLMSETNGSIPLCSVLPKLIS

[9] = molecular target: Rho-associated protein kinase 2 (Homo sapiens, UniProt O75116); assay: Inhibition of His6-tagged ROCK2 (2 to 543 residues) (unknown origin) using peptide as substrate incubated for 15 mins in presence of ATP by immunoblotting analysis
[10] = molecular target: Leucine-rich repeat serine/threonine-protein kinase 2 (Mus musculus) (UniProt Q5S006); assay: Inhibition of LRRK2 in mouse Swiss-3T3 cells at 10 uM using Nictide as substrate by immunoblot analysis; format: cell-based
[11] = molecular target: Serine/threonine-protein kinase 26 (Homo sapiens) (UniProt Q9P289); assay: Inhibition of MST4 (unknown origin) at 1 uM incubated for 30 mins in presence of [gamma-33P]ATP by multidrop micro reagent based assay relative to control
[12] = molecular target: Tyrosine-protein kinase BTK (Homo sapiens) (UniProt Q06187); assay: Inhibition of BTK (unknown origin) at 10 uM incubated for 30 mins in presence of [gamma-33P]ATP by multidrop micro reagent based assay relative to control; values are per cent of control
[13] = molecular target: Leucine-rich repeat serine/threonine-protein kinase 2 (Mus musculus) (UniProt Q5S006); assay: Inhibition of LRRK2 in mouse Swiss-3T3 cells at 2 uM using Nictide as substrate by immunoblot analysis; format: cell-based
[14] = molecular target: Leucine-rich repeat serine/threonine-protein kinase 2 (Homo sapiens, UniProt Q5S007, A2016T/G2019S); assay: Inhibition of GST-tagged LRRK2 G2019S/A2016T mutant (1326 to 2527 residues) (unknown origin) in presence of ATP
Chain of Leucine-rich repeat serine/threonine-protein kinase 2 (Q5S007 whole entry A2016T/G2019S, the tested form may be a part): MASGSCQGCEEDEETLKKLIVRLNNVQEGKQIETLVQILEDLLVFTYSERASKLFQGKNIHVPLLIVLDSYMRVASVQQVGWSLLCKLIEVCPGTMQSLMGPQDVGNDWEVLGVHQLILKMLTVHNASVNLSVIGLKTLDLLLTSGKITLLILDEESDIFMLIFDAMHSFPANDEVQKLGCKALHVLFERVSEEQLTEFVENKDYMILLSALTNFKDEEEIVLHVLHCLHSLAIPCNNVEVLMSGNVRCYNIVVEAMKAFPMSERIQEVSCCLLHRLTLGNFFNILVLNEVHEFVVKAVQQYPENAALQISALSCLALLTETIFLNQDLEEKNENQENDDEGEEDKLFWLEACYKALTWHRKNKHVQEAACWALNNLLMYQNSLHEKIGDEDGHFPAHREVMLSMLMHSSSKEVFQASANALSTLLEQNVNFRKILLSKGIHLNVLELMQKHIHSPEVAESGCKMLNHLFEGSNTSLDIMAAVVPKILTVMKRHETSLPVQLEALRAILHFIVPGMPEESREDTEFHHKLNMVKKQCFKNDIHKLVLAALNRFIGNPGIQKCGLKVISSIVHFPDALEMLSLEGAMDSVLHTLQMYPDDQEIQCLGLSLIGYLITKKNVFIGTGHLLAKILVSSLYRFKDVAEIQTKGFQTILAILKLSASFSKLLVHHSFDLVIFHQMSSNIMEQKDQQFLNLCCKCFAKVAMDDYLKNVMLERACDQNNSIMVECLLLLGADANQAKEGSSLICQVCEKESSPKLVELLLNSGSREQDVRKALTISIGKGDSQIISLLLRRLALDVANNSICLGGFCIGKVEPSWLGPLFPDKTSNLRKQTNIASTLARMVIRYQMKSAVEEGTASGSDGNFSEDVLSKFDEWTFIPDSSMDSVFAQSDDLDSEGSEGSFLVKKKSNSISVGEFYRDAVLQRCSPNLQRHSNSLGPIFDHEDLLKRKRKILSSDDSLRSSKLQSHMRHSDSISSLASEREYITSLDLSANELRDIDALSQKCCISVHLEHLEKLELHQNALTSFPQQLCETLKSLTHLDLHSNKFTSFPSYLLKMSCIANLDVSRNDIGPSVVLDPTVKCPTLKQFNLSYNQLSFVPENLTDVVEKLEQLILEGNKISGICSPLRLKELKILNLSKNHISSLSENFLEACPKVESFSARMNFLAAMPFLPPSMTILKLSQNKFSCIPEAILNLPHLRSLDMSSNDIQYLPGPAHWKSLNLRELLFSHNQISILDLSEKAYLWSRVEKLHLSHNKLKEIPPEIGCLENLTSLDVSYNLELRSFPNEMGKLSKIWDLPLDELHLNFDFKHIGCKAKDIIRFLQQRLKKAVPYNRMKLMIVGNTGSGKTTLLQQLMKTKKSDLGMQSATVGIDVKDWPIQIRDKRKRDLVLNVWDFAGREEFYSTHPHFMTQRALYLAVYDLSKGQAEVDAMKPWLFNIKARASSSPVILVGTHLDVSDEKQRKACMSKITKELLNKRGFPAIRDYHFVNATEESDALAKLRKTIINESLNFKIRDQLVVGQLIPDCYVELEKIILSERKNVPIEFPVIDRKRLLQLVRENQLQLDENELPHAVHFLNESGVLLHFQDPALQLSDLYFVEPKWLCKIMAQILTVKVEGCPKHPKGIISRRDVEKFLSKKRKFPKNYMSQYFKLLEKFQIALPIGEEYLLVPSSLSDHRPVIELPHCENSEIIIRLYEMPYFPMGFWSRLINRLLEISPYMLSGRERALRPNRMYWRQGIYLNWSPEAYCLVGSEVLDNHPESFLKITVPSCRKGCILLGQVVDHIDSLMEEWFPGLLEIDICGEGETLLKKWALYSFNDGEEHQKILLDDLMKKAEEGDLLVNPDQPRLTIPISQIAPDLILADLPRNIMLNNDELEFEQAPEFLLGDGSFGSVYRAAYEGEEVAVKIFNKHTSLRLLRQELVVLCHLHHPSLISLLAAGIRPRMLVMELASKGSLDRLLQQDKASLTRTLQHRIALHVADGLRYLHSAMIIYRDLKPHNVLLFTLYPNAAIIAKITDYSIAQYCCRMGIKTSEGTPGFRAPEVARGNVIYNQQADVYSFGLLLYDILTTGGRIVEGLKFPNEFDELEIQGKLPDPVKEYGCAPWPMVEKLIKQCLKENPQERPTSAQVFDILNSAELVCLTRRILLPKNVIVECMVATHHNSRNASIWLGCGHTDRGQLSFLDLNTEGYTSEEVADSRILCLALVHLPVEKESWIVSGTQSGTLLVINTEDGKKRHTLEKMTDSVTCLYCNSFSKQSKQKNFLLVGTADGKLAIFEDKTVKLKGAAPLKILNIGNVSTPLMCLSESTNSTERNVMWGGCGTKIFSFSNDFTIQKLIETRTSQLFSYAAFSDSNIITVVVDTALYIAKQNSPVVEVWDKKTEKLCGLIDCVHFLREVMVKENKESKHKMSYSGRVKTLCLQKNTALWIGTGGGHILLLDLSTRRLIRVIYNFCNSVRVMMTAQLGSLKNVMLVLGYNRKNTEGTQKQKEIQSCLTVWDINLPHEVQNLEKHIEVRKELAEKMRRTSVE

CCN(CC)CCNC(=O)c1c(C)[nH]c(/C=C2\C(=O)Nc3ccc(F)cc32)c1C was tested, and the inhibition [1] was 46% and the inhibition [2] was “Active”.
C[C@@H](N)[C@H]1CC[C@H](C(=O)Nc2ccncc2)CC1 gave a residual activity [3] of 104%, a residual activity [4] of 88% and a residual activity [5] of 86%. It also gave an inhibition [6] of 41%, a residual activity [7] of 52% and an inhibition [8] of 100%.
For CC1=C(C(=O)Nc2cc3cn[nH]c3cc2F)C(c2ccc(C(F)(F)F)cc2)CC(=O)N1 (centres undefined), the IC50 [9] was 0.063 µM, the inhibition [10] was “inactive” and the residual activity [11] was 70%.
With O=S(=O)(c1cccc2cnccc12)N1CCCNCC1 [FASUDIL] the residual activity [12] was 112%.
In the case of Cc1cncc2cccc(S(=O)(=O)N3CCCNC[C@@H]3C)c12, the inhibition [13] is reported as “Active” and the IC50 [14] is reported as 3.3 µM.
